Values after ≈ are worked out from the molar mass of the structure shown. Active and inactive are the calls of the source. The rule behind the calls is not given here.
How the values were obtained:
Adenosine receptor A1 = molecular target: T1, Adenosine receptor A1 (Homo sapiens, UniProt P30542); experiment: Displacement of radioligand from human recombinant adenosine A1 receptor at 21 degC after 90 mins by cell-based microplate scintillation counting
T1 sequence (P30542 whole entry): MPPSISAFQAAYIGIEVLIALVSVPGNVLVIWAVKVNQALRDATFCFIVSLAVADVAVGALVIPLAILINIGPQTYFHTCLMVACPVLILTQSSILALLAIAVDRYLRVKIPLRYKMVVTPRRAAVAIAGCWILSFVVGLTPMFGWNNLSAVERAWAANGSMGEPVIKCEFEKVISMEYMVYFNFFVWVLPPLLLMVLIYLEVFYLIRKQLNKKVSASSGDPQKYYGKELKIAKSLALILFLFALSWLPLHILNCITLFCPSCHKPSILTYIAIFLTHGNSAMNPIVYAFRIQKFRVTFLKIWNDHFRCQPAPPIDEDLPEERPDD

Adenosine receptor A2b = molecular target: T2, Adenosine receptor A2b (Homo sapiens, UniProt P29275); experiment: Displacement of radioligand from human recombinant adenosine A2B receptor at 21 degC after 60 mins by cell-based microplate scintillation counting
T2 sequence (P29275 whole entry): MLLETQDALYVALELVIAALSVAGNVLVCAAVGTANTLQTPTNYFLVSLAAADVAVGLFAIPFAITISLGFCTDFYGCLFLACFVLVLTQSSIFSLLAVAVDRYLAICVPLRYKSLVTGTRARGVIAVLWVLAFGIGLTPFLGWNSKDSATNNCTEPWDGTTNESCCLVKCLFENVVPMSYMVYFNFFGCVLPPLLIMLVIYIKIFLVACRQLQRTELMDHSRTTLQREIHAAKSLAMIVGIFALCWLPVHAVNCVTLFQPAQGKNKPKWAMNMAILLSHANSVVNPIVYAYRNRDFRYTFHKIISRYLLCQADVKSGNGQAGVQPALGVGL

Adenosine receptor A2a [1] = molecular target: T3, Adenosine receptor A2a (Homo sapiens, UniProt P29274); experiment: Displacement of radioligand from human recombinant adenosine A2A receptor at 21 degC after 90 mins by cell-based microplate scintillation counting
Mus musculus [2] = experiment: Reversal of haloperidol-induced hypolocomotion in TO mouse assessed as time spent for locomotor activity at 1 mg/kg, po administered 15 mins prior to testing done for 60 mins; type: functional, organism-based; set-up: dose 1 mg/kg
Procedure, shortened: (§1)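 Haloperidol (0.2 mg/kg ip) used to induce hypolocomotion; antagonist given orally over 0.01-10 mg/kg in mouse and rat; activity scored as time spent active during a 60 min session; p < 0.05 versus vehicle (+haloperidol) control; minimal effective dose taken as lowest active dose.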

Adenosine receptor A3 = molecular target: T4, Adenosine receptor A3 (Homo sapiens, UniProt P0DMS8); experiment: Displacement of radioligand from human recombinant adenosine A3 receptor at 21 degC after 60 mins by cell-based microplate scintillation counting
T4 sequence (P0DMS8 whole entry): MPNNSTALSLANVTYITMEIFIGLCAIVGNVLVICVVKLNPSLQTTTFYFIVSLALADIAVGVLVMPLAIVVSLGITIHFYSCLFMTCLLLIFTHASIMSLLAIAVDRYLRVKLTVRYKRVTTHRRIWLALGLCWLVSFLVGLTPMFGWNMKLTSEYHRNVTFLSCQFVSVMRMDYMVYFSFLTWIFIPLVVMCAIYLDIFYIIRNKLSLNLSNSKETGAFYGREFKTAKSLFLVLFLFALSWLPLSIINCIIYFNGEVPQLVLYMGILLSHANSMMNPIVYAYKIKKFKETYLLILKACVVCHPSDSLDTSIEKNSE

Rattus norvegicus [3] = experiment: Reversal of haloperidol-induced hypolocomotion in po dosed Sprague-Dawley rat assessed as time spent for locomotor activity administered 15 mins prior to testing done for 60 mins; type: functional, organism-based; procedure, shortened: as §1
Mus musculus [4] = experiment: Reversal of haloperidol-induced hypolocomotion in po dosed TO mouse assessed as time spent for locomotor activity administered 120 mins prior to testing done for 60 mins; type: functional, organism-based; procedure, shortened: as §1
Mus musculus [5] = experiment: Reversal of haloperidol-induced hypolocomotion in po dosed TO mouse assessed as minimal effective dose administered 15 mins prior to testing done for 60 mins; type: functional; conditions: read-out: MED; procedure, shortened: as §1
Rattus norvegicus [6] = experiment: Reversal of haloperidol-induced hypolocomotion in po dosed Sprague-Dawley rat assessed as minimal effective dose administered 120 mins prior to testing done for 60 mins; type: functional; conditions: read-out: MED; procedure, shortened: as §1
[7] = molecular target: T5, Adenosine receptor A3 (Homo sapiens) (UniProt P0DMS8); conditions: CHO-K1
T5 sequence (whole entry): T4 sequence (P0DMS8 whole entry)

Adenosine receptor A2a [8] = molecular target: T3, Adenosine receptor A2a; conditions: CHO-K1
[9] = molecular target: T6, Adenosine receptor A2b (Homo sapiens) (UniProt P29275); conditions: CHO-K1
T6 sequence (whole entry): T2 sequence (P29275 whole entry)

[10] = molecular target: T7, Adenosine receptor A1 (Homo sapiens) (UniProt P30542); conditions: CHO-K1
T7 sequence (whole entry): T1 sequence (P30542 whole entry)

Mus musculus [11] = experiment: Increase in locomotor activity in mouse at 100 mg/kg administered for 4 days; type: functional, organism-based; set-up: dose 100 mg/kg
Mus musculus [12] = experiment: Reversal of haloperidol-induced hypolocomotion in TO mouse assessed as time spent for locomotor activity at 30 mg/kg, po administered 15 mins prior and measured for 60 mins; type: functional, organism-based; set-up: dose 30 mg/kg
[13] = Aqueous solubility in phosphate buffered saline; type: physicochemical
Liver microsomes = experiment: Metabolic stability in rat liver microsomes after 30 mins; type: ADME, Microsome; conditions: 0.5 h
Procedure, shortened: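 Turnover by rodent liver microsomes measured as percent turnover after 30 min.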

Rattus norvegicus [14] = experiment: Reversal of haloperidol-induced hypolocomotion in Sprague-Dawley rat assessed as time spent for locomotor activity at 30 mg/kg, po administered 120 mins prior and measured for 60 mins; type: functional, organism-based; set-up: dose 30 mg/kg
[15] = Half life in Sprague-Dawley rat at 2 mg/kg, iv; type: ADME, organism-based; set-up: dose 2 mg/kg, route intravenous; conditions: in vivo
Brain = experiment: Drug uptake in Sprague-Dawley rat brain at 2 mg/kg, iv; type: ADME, organism-based; set-up: dose 2 mg/kg, route intravenous; conditions: in vivo
Procedure, shortened: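 Male Sprague-Dawley rats dosed intravenously at 2 mg kg^-1; brain uptake calculated as brain/plasma AUClast ratio.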

[16] = Oral bioavailability in Sprague-Dawley rat; type: ADME, organism-based; conditions: in vivo
Mus musculus [17] = experiment: Toxicity in mouse at 100 mg/kg administered for 4 days; type: organism-based; set-up: dose 100 mg/kg; conditions: in vivo, 96 h
[18] = Apparent permeability across human Caco-2 cell membrane; type: ADME, cell-based; conditions: read-out: permeability
[19] = Tmax in Sprague-Dawley rat at 2 mg/kg, iv; type: ADME, organism-based; set-up: dose 2 mg/kg, route intravenous; conditions: in vivo
[20] = molecular target: Voltage-gated inwardly rectifying potassium channel KCNH2 (Homo sapiens, UniProt Q12809); experiment: Binding affinity to human ERG at 30 uM by patch clamp technique
Procedure, shortened: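 hERG potassium channel examined by patch clamp at concentrations up to 30 µM, the maximal concentration reached in the protocol; response compared with vehicle alone.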

Mus musculus [21] = experiment: Reversal of haloperidol-induced hypolocomotion in TO mouse assessed as time spent for locomotor activity at 0.3 mg/kg, po administered 15 mins prior to testing done for 60 mins; type: functional, organism-based; set-up: dose 0.3 mg/kg; procedure, shortened: as §1
Rattus norvegicus [22] = experiment: Reversal of haloperidol-induced hypolocomotion in Sprague-Dawley rat assessed as time spent for locomotor activity at 1 mg/kg, po administered 120 mins prior to testing done for 60 mins; type: functional, organism-based; set-up: dose 1 mg/kg; procedure, shortened: as §1
Homo sapiens [23] = species on record: Homo sapiens; experiment: Selectivity for human recombinant adenosine A2A receptor over human recombinant adenosine A2B receptor by cell-based assay
Homo sapiens [24] = species on record: Homo sapiens; experiment: Selectivity for human recombinant adenosine A2A receptor over human recombinant adenosine A1 receptor by cell-based assay
Homo sapiens [25] = species on record: Homo sapiens; experiment: Selectivity for human recombinant adenosine A2A receptor over human recombinant adenosine A3 receptor by cell-based assay
[26] = Solubility at neutral pH; type: physicochemical

T3 sequence (P29274 whole entry): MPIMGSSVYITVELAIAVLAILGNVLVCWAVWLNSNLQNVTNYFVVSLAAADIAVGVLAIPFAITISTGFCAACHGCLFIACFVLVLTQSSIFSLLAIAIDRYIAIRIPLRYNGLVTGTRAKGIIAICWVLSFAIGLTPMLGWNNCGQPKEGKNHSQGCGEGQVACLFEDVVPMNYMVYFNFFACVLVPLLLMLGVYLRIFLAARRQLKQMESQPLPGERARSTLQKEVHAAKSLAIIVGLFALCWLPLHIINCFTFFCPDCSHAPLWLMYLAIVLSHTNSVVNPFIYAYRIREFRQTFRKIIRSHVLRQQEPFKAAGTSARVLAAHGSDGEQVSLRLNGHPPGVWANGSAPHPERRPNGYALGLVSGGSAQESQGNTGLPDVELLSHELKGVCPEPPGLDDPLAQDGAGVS
Sequence of Voltage-gated inwardly rectifying potassium channel KCNH2 (Q12809 whole entry): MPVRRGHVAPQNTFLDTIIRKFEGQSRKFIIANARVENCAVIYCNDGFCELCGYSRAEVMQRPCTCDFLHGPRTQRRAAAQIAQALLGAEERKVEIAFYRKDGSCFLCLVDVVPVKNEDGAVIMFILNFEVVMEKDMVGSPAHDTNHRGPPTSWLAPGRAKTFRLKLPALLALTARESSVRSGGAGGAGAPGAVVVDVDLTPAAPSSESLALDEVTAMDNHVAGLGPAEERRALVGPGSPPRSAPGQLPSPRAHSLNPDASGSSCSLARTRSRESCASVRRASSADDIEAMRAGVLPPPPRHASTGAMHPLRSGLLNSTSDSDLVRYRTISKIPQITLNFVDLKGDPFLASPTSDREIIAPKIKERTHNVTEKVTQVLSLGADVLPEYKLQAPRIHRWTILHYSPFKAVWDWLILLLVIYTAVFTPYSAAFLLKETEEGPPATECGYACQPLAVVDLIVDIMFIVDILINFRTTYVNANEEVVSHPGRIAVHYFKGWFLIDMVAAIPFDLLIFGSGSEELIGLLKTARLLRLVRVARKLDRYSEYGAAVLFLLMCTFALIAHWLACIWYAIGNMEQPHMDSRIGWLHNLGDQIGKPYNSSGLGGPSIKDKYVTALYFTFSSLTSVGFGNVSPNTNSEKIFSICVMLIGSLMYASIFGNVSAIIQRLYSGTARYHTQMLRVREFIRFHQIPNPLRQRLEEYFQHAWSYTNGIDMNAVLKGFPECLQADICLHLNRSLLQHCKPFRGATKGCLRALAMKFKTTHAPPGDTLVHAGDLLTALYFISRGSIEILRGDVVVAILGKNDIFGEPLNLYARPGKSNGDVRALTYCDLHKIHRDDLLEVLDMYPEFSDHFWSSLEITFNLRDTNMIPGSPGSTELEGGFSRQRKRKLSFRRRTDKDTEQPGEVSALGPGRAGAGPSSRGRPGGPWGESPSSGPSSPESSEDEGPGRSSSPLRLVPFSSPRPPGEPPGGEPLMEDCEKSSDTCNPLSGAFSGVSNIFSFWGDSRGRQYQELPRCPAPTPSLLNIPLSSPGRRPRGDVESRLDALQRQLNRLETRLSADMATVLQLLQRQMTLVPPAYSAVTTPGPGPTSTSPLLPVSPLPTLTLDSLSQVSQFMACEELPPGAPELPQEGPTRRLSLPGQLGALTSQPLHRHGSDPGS

SMILES	Ki (Adenosine receptor A1) [nM]	Ki (Adenosine receptor A2b) [nM]	Ki (Adenosine receptor A2a [1]) [nM]	Ki (Adenosine receptor A3) [nM]	other results
Nc1nc(-c2ccco2)c2nnn(Cc3ccsc3)c2n1	78	164	1.9	136	Activity (Rattus norvegicus [3]): inactive; Activity (Mus musculus [4]): inactive
Cc1cc(Cn2nnc3c(-c4ccco4)nc(N)nc32)ccc1N	–	–	–	–	KA [7]: 1500 nM; KA (Adenosine receptor A2a [8]): 0.58 nM; KA [9]: 31 nM; KA [10]: 95 nM; Activity (Mus musculus [11]): Active
Cc1cc(Cn2nnc3c(-c4ccco4)nc(N)nc32)ccc1N [VIPADENANT]	–	–	–	–	half-life [15]: 2 h; Drug uptake (Brain): 57%; bioavailability [16]: 35%; Activity (Mus musculus [17]): Non-toxic; Papp [18]: 11 ×10⁻⁶ cm/s; Tmax [19]: 0.5 h; Activity [20]: Not Active
Nc1nc(-c2ccco2)c2nnn(Cc3cccnc3)c2n1	931	225	14.5	1020	Activity (Rattus norvegicus [3]): inactive; Activity (Mus musculus [4]): inactive
CCn1c(=O)c2c(nc(/C=C/c3ccc(OC)c(OC)c3)n2C)n(CC)c1=O	–	–	–	–	Activity (Mus musculus [21]): Active; Activity (Rattus norvegicus [22]): Active
Nc1nc(-c2ccco2)c2nnn(Cc3ccc(F)cc3F)c2n1	118	226	2	1180	Activity (Mus musculus [12]): inactive; solubility [13]: 30 µM (≈ 9.85 µg/mL); Stability (Liver microsomes): Stable; fold change (FC) (Homo sapiens [23]): > 50; Activity (Rattus norvegicus [14]): inactive; fold change (FC) (Homo sapiens [24]): > 50; fold change (FC) (Homo sapiens [25]): > 50
CS(=O)(=O)O.Cc1cc(Cn2nnc3c(-c4ccco4)nc(N)nc32)ccc1N	–	–	–	–	solubility [26]: 36 mg/mL
Cc1cc(Cn2nnc3c(-c4ccco4)nc(N)nc32)ccc1N.Cl.Cl	–	–	–	–	solubility [26]: 18 mg/mL
CCc1cc(Cn2nnc3c(-c4ccco4)nc(N)nc32)ccc1N	26	118	1	221	Activity (Rattus norvegicus [3]): inactive; Activity (Mus musculus [4]): inactive

More lines, main results first:

Ki (Adenosine receptor A1) [nM]	Ki (Adenosine receptor A2b) [nM]	Ki (Adenosine receptor A2a [1]) [nM]	Ki (Adenosine receptor A3) [nM]	SMILES	other results
131	270	2.5	792	Nc1cccc(Cn2nnc3c(-c4ccco4)nc(N)nc32)c1	Activity (Mus musculus [2]): Active
50	397	1.5	251	CC(C)c1cc(Cn2nnc3c(-c4ccco4)nc(N)nc32)ccc1N	Activity (Rattus norvegicus [3]): inactive; Activity (Mus musculus [4]): inactive
190	46	1.5	752	Nc1ccc(Cn2nnc3c(-c4ccco4)nc(N)nc32)cc1	Activity (Mus musculus [2]): Active
63	123	–	302	Nc1nc(-c2ccco2)c2nnn(Cc3ccccc3N)c2n1	minimal effective dose (Mus musculus [5]): 10 mg/kg; minimal effective dose (Rattus norvegicus [6]): 10 mg/kg
19	6	2.1	260	Cc1ccc(-c2nc(N)nc3c2nnn3Cc2ccccc2F)o1	Activity (Mus musculus [12]): inactive; solubility [13]: 30 µM (≈ 9.73 µg/mL); minimal effective dose (Mus musculus [5]): 3 mg/kg; Stability (Liver microsomes): Stable; Activity (Rattus norvegicus [14]): inactive; minimal effective dose (Rattus norvegicus [6]): 3 mg/kg
1120	258	12	1080	Nc1nc(-c2ccco2)c2nnn(Cc3ccccn3)c2n1	Activity (Rattus norvegicus [3]): inactive; Activity (Mus musculus [4]): inactive
40	181	1.6	636	CNc1ccc(Cn2nnc3c(-c4ccco4)nc(N)nc32)cc1	Activity (Mus musculus [2]): Active
117	88	2.3	123	Nc1nc(-c2ccco2)c2nnn(Cc3cccs3)c2n1	minimal effective dose (Mus musculus [5]): 30 mg/kg; minimal effective dose (Rattus norvegicus [6]): 30 mg/kg
700	132	11.1	2580	NC(=O)c1cccc(Cn2nnc3c(-c4ccco4)nc(N)nc32)c1	Activity (Mus musculus [12]): inactive; solubility [13]: 30 µM (≈ 10.1 µg/mL); Stability (Liver microsomes): Stable; Activity (Rattus norvegicus [14]): inactive

Source: ChEMBL document CHEMBL1139344, “Antagonists of the human A(2A) adenosine receptor. 4. Design, synthesis, and preclinical evaluation of 7-aryltriazolo[4,5-d]pyrimidines” (J Med Chem, 2009)
